Data on 13 compounds can be found in ChEMBL document CHEMBL1148383, “Semisynthetic macrolide antibacterials derived from tylosin. Synthesis and structure-activity relationships of novel desmycosin analogues” (J Med Chem, 2004).

Holding throughout (assay type): functional
The test system of one test is Enterococcus faecalis. Description: Antibacterial activity against Enterococcus faecalis ATCC 29212. Summed up:
(§1)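 MICs were determined by broth microdilution following NCCLS guidelines. The test panel includes erythromycin-susceptible strains and erythromycin-resistant strains with constitutive or inducible MLSB phenotypes or with efflux resistance.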

In a further test the test system is Escherichia coli. Description: Antibacterial activity against Escherichia coli ATCC […]. Summed up:
as §1

In test [1] the test system is Staphylococcus aureus. Description: Antibacterial activity against Staphylococcus aureus PSCB-0331. Summed up:
as §1

Test [2] concerns Streptococcus pyogenes. Kind of test: Antibacterial activity against Streptococcus pyogenes PSCB-0545. Summed up:
as §1

Test [3] has as its system Staphylococcus aureus. Kind of test: Antibacterial activity against Staphylococcus aureus PSCB-0330. Summed up:
as §1

Another test deals with Haemophilus influenzae. Description: Antibacterial activity against Haemophilus influenzae ATCC 49247. Summed up: as §1
In test [4] the test system is Staphylococcus aureus. Kind of test: Antibacterial activity against Staphylococcus aureus PSCB-0538. In a few lines:
as §1

The subject of the next test is Streptococcus pneumoniae. Kind of test: Antibacterial activity against Streptococcus pneumoniae PSCB-0541. Summed up:
as §1

For test [5], the system named is Staphylococcus aureus. Description: Antibacterial activity against Staphylococcus aureus ATCC 13709. Summed up:
as §1

The subject of test [6] is Streptococcus pyogenes. Kind of test: Antibacterial activity against Streptococcus pyogenes PSCB-0543. Summed up: as §1

In brackets after ≈: the same amount, converted by molar mass.

On to `CC[C@H]1OC(=O)C[C@@H](O)[C@H](C)[C@@H](OC2OC(C)C(O)C(N(C)C)C2O)[C@@H](C/C=C/C(=O)OC)C[C@@H](C)C(=O)/C=C/C(C)=C/[C@@H]1COC1OC(C)C(O)C(OC)C1OC` (some centres undefined), for which the MIC is 0.5 µg/mL (≈ 0.604 µM) against Enterococcus faecalis; over 128 µg/mL in the test on Escherichia coli; 0.5 µg/mL (≈ 0.604 µM) against Staphylococcus aureus [1]; 0.5 µg/mL (≈ 0.604 µM) in the test with Streptococcus pyogenes [2]; over 128 µg/mL in the test with Staphylococcus aureus [3]; 16 µg/mL (≈ 19.3 µM) in the test on Haemophilus influenzae. The MIC against Staphylococcus aureus [4] is 0.5 µg/mL (≈ 0.604 µM); against Streptococcus pneumoniae it was 2 µg/mL (≈ 2.42 µM); with Staphylococcus aureus [5], 0.5 µg/mL (≈ 0.604 µM); in the test on Streptococcus pyogenes [6], 0.5 µg/mL (≈ 0.604 µM).

`CC[C@H]1OC(=O)C[C@@H](OC(C)=O)[C@H](C)[C@@H](OC2OC(C)C(O)C(N(C)C)C2O)[C@@H](CC=O)C[C@@H](C)C(=O)/C=C/C(C)=C/[C@@H]1COC1OC(C)C(O)C(OC)C1OC` (some centres undefined): the MIC is 8 µg/mL (≈ 9.83 µM) with Enterococcus faecalis; over 128 µg/mL with Escherichia coli; 2 µg/mL (≈ 2.46 µM) with Staphylococcus aureus [1]; 2 µg/mL (≈ 2.46 µM) against Streptococcus pyogenes [2]; over 128 µg/mL in the test on Staphylococcus aureus [3]; 32 µg/mL (≈ 39.3 µM) against Haemophilus influenzae. Further, the MIC was found to be 8 µg/mL (≈ 9.83 µM) against Staphylococcus aureus [4], 2 µg/mL (≈ 2.46 µM) in the test on Streptococcus pneumoniae, 1 µg/mL (≈ 1.23 µM) in the test with Staphylococcus aureus [5] and 2 µg/mL (≈ 2.46 µM) with Streptococcus pyogenes [6].

As to `CC[C@H]1OC(=O)CC2(O)C(C=O)[C@@H](C[C@@H](C)C(=O)/C=C/C(C)=C/[C@@H]1CO[C@@H]1O[C@@H](C)[C@@H](O)[C@@H](OC)[C@@H]1OC)[C@H](O[C@@H]1O[C@@H](C)[C@@H](O)[C@@H](N(C)C)[C@H]1O)[C@H]2C` (some centres undefined), the MIC with Enterococcus faecalis is 16 µg/mL (≈ 20.8 µM); against Escherichia coli, over 128 µg/mL; in the test with Staphylococcus aureus [1], 64 µg/mL (≈ 83.1 µM); against Streptococcus pyogenes [2], 32 µg/mL (≈ 41.6 µM); in the test with Staphylococcus aureus [3], over 128 µg/mL; against Haemophilus influenzae it was 64 µg/mL (≈ 83.1 µM). The MIC against Staphylococcus aureus [4] came to 32 µg/mL (≈ 41.6 µM); against Streptococcus pneumoniae, 32 µg/mL (≈ 41.6 µM); with Staphylococcus aureus [5] it was 32 µg/mL (≈ 41.6 µM); in the test on Streptococcus pyogenes [6], 64 µg/mL (≈ 83.1 µM).

Consider `CCOC(=O)/C=C/C[C@H]1C[C@@H](C)C(=O)/C=C/C(C)=C/[C@H](COC2OC(C)C(O)C(OC)C2OC)[C@@H](CC)OC(=O)C[C@@H](NN(C(=O)OCC)C(=O)OCC)[C@H](C)[C@H]1OC1OC(C)C(O)C(N(C)C)C1O` (some centres undefined), for which the MIC against Enterococcus faecalis came to 64 µg/mL (≈ 64 µM); in the test with Escherichia coli, 128 µg/mL (≈ 128 µM); against Staphylococcus aureus [1], 32 µg/mL (≈ 32 µM); against Streptococcus pyogenes [2], 16 µg/mL (≈ 16 µM); against Staphylococcus aureus [3], 128 µg/mL (≈ 128 µM); against Haemophilus influenzae, 128 µg/mL (≈ 128 µM). The MIC in the test with Staphylococcus aureus [4] stood at 64 µg/mL (≈ 64 µM); against Streptococcus pneumoniae, 32 µg/mL (≈ 32 µM); in the test on Staphylococcus aureus [5], 4 µg/mL (≈ 4 µM); in the test on Streptococcus pyogenes [6] it was 32 µg/mL (≈ 32 µM).

For `CC[C@H]1OC(=O)CC(=O)[C@H](C)[C@@H](O[C@@H]2O[C@@H](C)[C@@H](O)[C@@H](N(C)C)[C@H]2O)[C@H]2C[C@@H](O)[C@](C)(C2)C(=O)/C=C/C(C)=C/[C@@H]1CO[C@@H]1O[C@@H](C)[C@@H](O)[C@@H](OC)[C@@H]1OC`, the MIC is 4 µg/mL (≈ 5.2 µM) against Enterococcus faecalis; over 128 µg/mL with Escherichia coli; 32 µg/mL (≈ 41.6 µM) in the test on Staphylococcus aureus [1]; 16 µg/mL (≈ 20.8 µM) in the test on Streptococcus pyogenes [2]; over 128 µg/mL against Staphylococcus aureus [3]; 128 µg/mL (≈ 166 µM) against Haemophilus influenzae. Besides, the MIC was determined as 4 µg/mL (≈ 5.2 µM) against Staphylococcus aureus [4], 8 µg/mL (≈ 10.4 µM) against Streptococcus pneumoniae, 8 µg/mL (≈ 10.4 µM) with Staphylococcus aureus [5] and 64 µg/mL (≈ 83.1 µM) with Streptococcus pyogenes [6].

Take `CC[C@H]1OC(=O)CC(=O)[C@H](C)[C@@H](O[C@@H]2O[C@@H](C)[C@@H](O)[C@@H](N(C)C)[C@H]2O)[C@H]2C[C@H](O)[C@@](C)(C2)C(=O)/C=C/C(C)=C/[C@@H]1CO[C@@H]1O[C@@H](C)[C@@H](O)[C@@H](OC)[C@@H]1OC`: the MIC is 8 µg/mL (≈ 10.4 µM) in the test on Enterococcus faecalis; over 128 µg/mL against Escherichia coli; 32 µg/mL (≈ 41.6 µM) in the test with Staphylococcus aureus [1]; 16 µg/mL (≈ 20.8 µM) in the test on Streptococcus pyogenes [2]; over 128 µg/mL with Staphylococcus aureus [3]; 128 µg/mL (≈ 166 µM) against Haemophilus influenzae. Besides, the MIC in the test on Staphylococcus aureus [4] is 8 µg/mL (≈ 10.4 µM); with Streptococcus pneumoniae, 4 µg/mL (≈ 5.2 µM); against Staphylococcus aureus [5] it was 8 µg/mL (≈ 10.4 µM); in the test with Streptococcus pyogenes [6], 64 µg/mL (≈ 83.1 µM).

Turning to `CC[C@H]1OC(=O)C[C@@H](O)[C@H](C)[C@@H](O[C@@H]2O[C@H](C)[C@@H](O)[C@@H](N(C)C)[C@H]2O)[C@@H](CC=O)C[C@@H](C)C(=O)/C=C/C(C)=C/[C@@H]1CO[C@@H]1O[C@H](C)[C@@H](O)[C@@H](OC)[C@H]1OC`, the MIC with Enterococcus faecalis is 1 µg/mL (≈ 1.3 µM); in the test on Escherichia coli, 128 µg/mL (≈ 166 µM); against Staphylococcus aureus [1] it was 1 µg/mL (≈ 1.3 µM); with Streptococcus pyogenes [2], 0.5 µg/mL (≈ 0.648 µM); against Staphylococcus aureus [3], over 128 µg/mL; in the test on Haemophilus influenzae, 4 µg/mL (≈ 5.18 µM). For the same compound, the MIC with Staphylococcus aureus [4], in the test with Streptococcus pneumoniae, in the test with Staphylococcus aureus [5] and in the test with Streptococcus pyogenes [6] was 1 µg/mL (≈ 1.3 µM) each time.

As to `CC[C@H]1O/C(O)=C/C(=O)[C@H](C)[C@@H](OC2OC(C)C(O)C(N(C)C)C2O)[C@@H](C/C=C/C(=O)OC)C[C@@H](C)C(=O)/C=C/C(C)=C/[C@@H]1COC1OC(C)C(O)C(OC)C1OC` (some centres undefined), the MIC against Enterococcus faecalis is 4 µg/mL (≈ 4.84 µM); against Escherichia coli, over 128 µg/mL; in the test on Staphylococcus aureus [1], 2 µg/mL (≈ 2.42 µM); against Streptococcus pyogenes [2], 4 µg/mL (≈ 4.84 µM); in the test on Staphylococcus aureus [3] it was over 128 µg/mL; against Haemophilus influenzae it was 128 µg/mL (≈ 155 µM). Further, the MIC is 2 µg/mL (≈ 2.42 µM) in the test with Staphylococcus aureus [4], 32 µg/mL (≈ 38.7 µM) against Streptococcus pneumoniae, 2 µg/mL (≈ 2.42 µM) against Staphylococcus aureus [5] and 4 µg/mL (≈ 4.84 µM) against Streptococcus pyogenes [6].

As for `CC[C@H]1OC(=O)/C=C\[C@H](C)[C@@H](OC2OC(C)C(O)C(N(C)C)C2O)[C@@H](CC=O)C[C@@H](C)C(=O)/C=C/C(C)=C/[C@@H]1COC1OC(C)C(O)C(OC)C1OC` (some centres undefined), the MIC with Enterococcus faecalis is 8 µg/mL (≈ 10.6 µM); in the test with Escherichia coli it was over 128 µg/mL; in the test with Staphylococcus aureus [1] it was 1 µg/mL (≈ 1.33 µM); in the test with Streptococcus pyogenes [2], 1 µg/mL (≈ 1.33 µM); against Staphylococcus aureus [3] it was over 128 µg/mL; against Haemophilus influenzae it was 4 µg/mL (≈ 5.31 µM). Besides, the MIC against Staphylococcus aureus [4] stood at 4 µg/mL (≈ 5.31 µM); in the test on Streptococcus pneumoniae, 2 µg/mL (≈ 2.65 µM); against Staphylococcus aureus [5], 0.5 µg/mL (≈ 0.663 µM); in the test on Streptococcus pyogenes [6] it was 2 µg/mL (≈ 2.65 µM).

`CC[C@H]1OC(=O)C[C@H](O)[C@H](C)[C@@H](OC2OC(C)C(O)C(N(C)C)C2O)[C@@H](C/C=C/C(=O)OC)C[C@@H](C)C(=O)/C=C/C(C)=C/[C@@H]1COC1OC(C)C(O)C(OC)C1OC` (some centres undefined): the MIC in the test with Escherichia coli and in the test on Staphylococcus aureus [3] was over 128 µg/mL each time.

Regarding `CC[C@H]1OC(=O)C[C@@H](O)[C@H](C)[C@@H](OC2OC(C)C(O)C(=O)C2O)[C@@H](CC=O)C[C@@H](C)C(=O)/C=C/C(C)=C/[C@@H]1COC1OC(C)C(O)C(OC)C1OC` (some centres undefined), the MIC against Escherichia coli and in the test on Staphylococcus aureus [3] was over 128 µg/mL in each case.

In the case of `CC[C@H]1O/C(O)=C/C(=O)[C@H](C)[C@@H](OC2OC(C)C(O)C(N(C)C)C2O)[C@@H](CC=O)C[C@@H](C)C(=O)CCC(C)C[C@@H]1COC1OC(C)C(O)C(OC)C1OC` (some centres undefined), the MIC in the test on Enterococcus faecalis is over 128 µg/mL; against Escherichia coli, over 128 µg/mL; with Staphylococcus aureus [1] it was 8 µg/mL (≈ 10.3 µM); with Streptococcus pyogenes [2] it was 1 µg/mL (≈ 1.29 µM); in the test with Staphylococcus aureus [3], over 128 µg/mL; in the test on Haemophilus influenzae, over 128 µg/mL. Further, the MIC turned out to be 16 µg/mL (≈ 20.7 µM) in the test on Staphylococcus aureus [4], 64 µg/mL (≈ 82.7 µM) against Streptococcus pneumoniae, 8 µg/mL (≈ 10.3 µM) in the test on Staphylococcus aureus [5] and 8 µg/mL (≈ 10.3 µM) with Streptococcus pyogenes [6].

For the compound `CC[C@H]1OC(=O)C[C@@H](O)[C@H](C)[C@@H](OC2OC(C)C(OC3CC(C)(O)C(O)C(C)O3)C(N(C)C)C2O)[C@@H](CC=O)C[C@@H](C)C(=O)CCC(C)C[C@@H]1COC1OC(C)C(O)C(OC)C1OC` (some centres undefined), the MIC was 16 µg/mL (≈ 17.4 µM) with Enterococcus faecalis; 64 µg/mL (≈ 69.6 µM) in the test on Escherichia coli; 2 µg/mL (≈ 2.17 µM) with Staphylococcus aureus [1]; 1 µg/mL (≈ 1.09 µM) with Streptococcus pyogenes [2]; 64 µg/mL (≈ 69.6 µM) against Staphylococcus aureus [3]; 64 µg/mL (≈ 69.6 µM) with Haemophilus influenzae. Besides, the MIC came out at 4 µg/mL (≈ 4.35 µM) against Staphylococcus aureus [4], 8 µg/mL (≈ 8.69 µM) against Streptococcus pneumoniae, 2 µg/mL (≈ 2.17 µM) against Staphylococcus aureus [5] and 64 µg/mL (≈ 69.6 µM) with Streptococcus pyogenes [6].
